Experimental data collected from several papers.
Lines come from different studies, so protocols differ.
CDK2: Cyclin-dependent kinase 2 (CDK2, Homo sapiens, UniProt P24941)

SMILES	target	assay	test system	setting	endpoint	value
COc1cc(Br)cc(C2NC(=O)NC(C)=C2C(=O)OCc2ccccc2)c1O (stereo not drawn)	Voltage-dependent L-type calcium channel subunit alpha-1C (Cacna1c, Rattus norvegicus, UniProt P22002)	ion current, inhibitor, patch clamp	HEK293	10 µM	inhibition	> 60%
Cc1cc(O)c(-c2ccc([C@@H](C)CN(C)C)cc2)c2c1[nH]c(=O)c1sccc12	MAP kinase-activated protein kinase 3 (MAPKAPK3, Homo sapiens, UniProt Q16644)	enzyme activity, inhibitor	–	0.1 µM	inhibition	-21.1%
NC/C(=C\F)COc1cccc(Cn2c(=S)[nH]c(=O)c3[nH]cnc32)c1	Voltage-dependent N-type calcium channel subunit alpha-1B (Cacna1b, Rattus norvegicus, UniProt Q02294)	ligand displacement, radioligand	–	10 µM	inhibition	< 50%
Cc1cc(S(=O)(=O)NCCO[C@H]2CC[C@H](CN3CCC(c4ccc5c(c4)n(C)c(=O)n5C4CCC(=O)NC4=O)CC3)CC2)ccc1Nc1ncc(C(F)(F)F)c([C@H]2CC[C@@](C)(O)CC2)n1 (stereo partly drawn)	CDK2	protein level, degrader, western blot	MKN-1	–	Dmax	90%
C#Cc1cc(-c2cc(Nc3nc(N[C@@H](C)c4ccc(F)cn4)ncc3Cl)n[nH]2)ccc1C=O	Tyrosine-protein kinase Fyn (FYN, Homo sapiens, UniProt P06241)	enzyme activity, inhibitor	–	0.2 µM	inhibition	66.5%
CCN1/C(=C/C(C)=O)Sc2ccc(F)cc21	Alpha-1A adrenergic receptor (Adra1a, Rattus norvegicus, UniProt P43140)	ligand displacement, radioligand	–	10 µM	inhibition	1.54%
Cc1cc(S(=O)(=O)NCCO[C@H]2CC[C@H](CN3CCC(c4ccc5c(c4F)n(C)c(=O)n5C4CCC(=O)NC4=O)CC3)CC2)ccc1Nc1ncc(C(F)(F)F)c([C@H]2CC[C@@](C)(O)CC2)n1 (stereo partly drawn)	CDK2	protein level, degrader, western blot	MKN-1	–	Dmax	86%
C1=C/COCc2cc(ccc2OCCN2CCCC2)Nc2nccc(n2)-c2cccc(c2)COC/1	Cyclin-dependent kinase 2 homolog (CRK2, Plasmodium falciparum, UniProt P61075)	cell-free assay	–	0.1 µM	remaining signal	85%
C[C@]1(O)CCCN(c2nc(Nc3ccc(S(=O)(=O)N[C@H]4CC[C@H](CN5CCN(c6ccc(C7CCC(=O)NC7=O)cc6F)CC5)CC4)cc3F)ncc2C(F)(F)F)C1 (stereo partly drawn)	CDK2	protein level, degrader, western blot	TOV21G	–	Dmax	95%
CCCCC(=O)Nc1ccc(-c2ccc3ncn(CCC)c(=O)c3c2)cn1	Serine/threonine-protein kinase D3 (PRKD3, Homo sapiens, UniProt O94806)	binding, competition with immobilised ligand	–	0.5 µM	remaining binding	92%
Cc1cc(=O)oc2cc(NC(=O)[C@H](CCCN=C(N)N)NC(=O)[C@H](CCCN=C(N)N)NC(=O)OCc3ccccc3)ccc12	Cathepsin B (CTSB, Homo sapiens, UniProt P07858)	enzyme activity, substrate, fluorescence	–	pH 5	Km	858 µM
Cc1cc(S(=O)(=O)NC2CC(N3CCN(CC4CCN(c5cccc6c5n(C)c(=O)n6C5CCC(=O)NC5=O)CC4)C4(CC4)C3)C2)ccc1Nc1ncc(C(F)(F)F)c(N2CCC[C@](C)(O)C2)n1 (stereo partly drawn)	CDK2	protein level, degrader, western blot	MKN-1	–	Dmax	92%
